These results are taken from ChEMBL document CHEMBL1124671, “Carboxyalkyl dipeptides with atrial natriuretic factor potentiating and antihypertensive activity” (J Med Chem, 1989).

One assay concerns the target T1, Neprilysin (Oryctolagus cuniculus, UniProt P08049).
T1 sequence (P08049 whole entry): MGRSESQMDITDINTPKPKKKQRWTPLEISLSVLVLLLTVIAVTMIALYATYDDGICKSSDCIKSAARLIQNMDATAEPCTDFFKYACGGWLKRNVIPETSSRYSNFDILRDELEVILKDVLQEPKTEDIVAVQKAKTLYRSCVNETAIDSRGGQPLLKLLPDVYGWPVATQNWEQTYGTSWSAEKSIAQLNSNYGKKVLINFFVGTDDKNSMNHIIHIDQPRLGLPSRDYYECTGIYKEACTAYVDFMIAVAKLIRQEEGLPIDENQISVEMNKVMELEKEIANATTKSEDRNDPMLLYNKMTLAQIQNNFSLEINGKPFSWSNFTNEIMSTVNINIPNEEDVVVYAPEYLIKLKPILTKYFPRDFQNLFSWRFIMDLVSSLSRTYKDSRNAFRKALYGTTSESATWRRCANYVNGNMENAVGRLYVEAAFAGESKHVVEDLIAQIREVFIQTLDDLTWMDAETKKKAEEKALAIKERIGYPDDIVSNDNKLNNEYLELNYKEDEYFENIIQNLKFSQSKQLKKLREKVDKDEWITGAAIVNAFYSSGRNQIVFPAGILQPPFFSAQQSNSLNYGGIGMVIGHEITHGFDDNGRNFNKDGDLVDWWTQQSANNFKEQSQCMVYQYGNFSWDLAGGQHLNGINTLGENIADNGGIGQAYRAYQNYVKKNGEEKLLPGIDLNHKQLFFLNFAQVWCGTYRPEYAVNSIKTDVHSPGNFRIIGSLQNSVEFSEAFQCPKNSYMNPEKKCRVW
Kind of assay: Compound was evaluated for the ability to inhibit neutral endopeptidase purified from rabbit kidney. A digest of the protocol: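 Enzyme: purified rabbit kidney neutral endopeptidase (NEP).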

Assay [1] has as its target T2, Natriuretic peptides A (Rattus norvegicus) (UniProt P01161).
T2 sequence (whole entry): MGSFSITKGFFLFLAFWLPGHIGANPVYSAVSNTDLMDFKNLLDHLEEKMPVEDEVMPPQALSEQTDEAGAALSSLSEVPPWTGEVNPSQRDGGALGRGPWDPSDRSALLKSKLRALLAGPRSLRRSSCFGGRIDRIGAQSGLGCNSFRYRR
Particulars: Cardiac atrium.

Assay [2] addresses T3, Angiotensin-converting enzyme (Rattus norvegicus, UniProt P47820).
T3 sequence (P47820 whole entry): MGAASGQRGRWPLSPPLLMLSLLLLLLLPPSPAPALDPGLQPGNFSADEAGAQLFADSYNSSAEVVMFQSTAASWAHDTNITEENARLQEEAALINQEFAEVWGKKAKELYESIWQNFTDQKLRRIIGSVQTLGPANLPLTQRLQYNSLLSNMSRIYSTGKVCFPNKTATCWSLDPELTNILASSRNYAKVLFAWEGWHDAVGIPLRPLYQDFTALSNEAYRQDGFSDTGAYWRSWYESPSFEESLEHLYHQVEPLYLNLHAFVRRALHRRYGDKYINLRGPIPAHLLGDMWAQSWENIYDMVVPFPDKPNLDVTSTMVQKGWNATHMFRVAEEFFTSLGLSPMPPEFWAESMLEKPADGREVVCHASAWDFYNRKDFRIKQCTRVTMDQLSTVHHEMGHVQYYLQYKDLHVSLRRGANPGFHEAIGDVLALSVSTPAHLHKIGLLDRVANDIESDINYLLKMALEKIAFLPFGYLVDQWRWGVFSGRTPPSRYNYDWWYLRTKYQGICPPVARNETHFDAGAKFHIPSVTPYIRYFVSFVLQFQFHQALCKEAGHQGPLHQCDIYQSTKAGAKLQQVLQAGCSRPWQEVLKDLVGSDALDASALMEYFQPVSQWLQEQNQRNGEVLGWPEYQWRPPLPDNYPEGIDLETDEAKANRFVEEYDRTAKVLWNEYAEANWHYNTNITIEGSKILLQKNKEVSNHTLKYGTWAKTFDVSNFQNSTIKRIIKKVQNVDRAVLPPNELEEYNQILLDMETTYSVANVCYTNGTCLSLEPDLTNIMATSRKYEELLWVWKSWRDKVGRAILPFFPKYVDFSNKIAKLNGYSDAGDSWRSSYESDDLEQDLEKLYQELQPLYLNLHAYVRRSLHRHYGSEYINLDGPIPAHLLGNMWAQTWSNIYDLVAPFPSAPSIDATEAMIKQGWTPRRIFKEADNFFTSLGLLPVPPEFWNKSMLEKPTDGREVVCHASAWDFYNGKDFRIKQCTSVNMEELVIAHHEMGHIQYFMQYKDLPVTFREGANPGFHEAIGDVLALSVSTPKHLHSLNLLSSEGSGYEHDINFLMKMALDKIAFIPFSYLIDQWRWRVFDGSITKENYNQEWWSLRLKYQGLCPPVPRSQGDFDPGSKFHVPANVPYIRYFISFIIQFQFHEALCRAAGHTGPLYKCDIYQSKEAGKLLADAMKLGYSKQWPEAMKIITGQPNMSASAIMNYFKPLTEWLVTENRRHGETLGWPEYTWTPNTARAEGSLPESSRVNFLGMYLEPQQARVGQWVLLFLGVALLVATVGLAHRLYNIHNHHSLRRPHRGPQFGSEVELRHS
Kind of assay: Compound was evaluated for the ability to inhibit Angiotensin I converting enzyme in rat.

Assay [3] addresses T2, Natriuretic peptides A (Rattus norvegicus). Kind of assay: Compound was administered subcutaneously to spontaneously hypertensive rats (SHR) and evaluated for the ability to potentiate atrial natriuretic factor (ANF). Summed up:
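Conscious SHR given 30 mg/kg s.c. 30 min before an i.v. challenge of 30 μg/kg ANF 103–125; mean arterial pressure followed, with vehicle-treated controls. Value is the maximum increase in hypotensive response to ANF over the control group.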

Molecules are shown by their SMILES. Activity calls are given as the source filed them. The calls are words filed in the database; no cut-off is given here.

What is called IC50 is the concentration at which inhibition is half-maximal. Low values mean inhibition by little substance, high ones a need for much substance. For `O=C(O)[C@H](CO)NC(=O)[C@H](Cc1ccccc1)N[C@@H](CCc1ccccc1)C(=O)O`, the 50% inhibitory concentration (IC50) stood at 393 nM at Neprilysin and 320 nM in assay [2]. Moreover, in assay [1], the Delta blood pressure entry was “inactive”.

`O=C(O)[C@H](CCc1ccccc1)N[C@@H](Cc1ccccc1)C(=O)NC[C@H](O)C(=O)O` (stereo in doubt; 6d) [listing 1 of 2 here]: the IC50 against Neprilysin was 11 nM; in assay [2], over 1000 nM.

Take `O=C(O)[C@H](Cc1ccccc1)N[C@@H](Cc1ccccc1)C(=O)NC[C@H](O)C(=O)O`: in assay [3], the Delta blood pressure was 17 mmHg. For the same compound, the figures for the half-maximal inhibitory concentration (IC50) (against Neprilysin; in assay [2]) were 11 nM and over 1000 nM, respectively.

Turning to `O=C(O)CCNC(=O)[C@H](Cc1ccccc1)N[C@@H](CCc1ccccc1)C(=O)O`, the Delta blood pressure in assay [3] is 17 mmHg. The values for the IC50 (against Neprilysin; in assay [2]) were 16 nM and over 1000 nM, respectively.

On to `O=C(O)[C@H](CCc1ccccc1)N[C@@H](Cc1ccccc1)C(=O)NC[C@H](O)C(=O)O` (stereo in doubt; 6d) [listing 2 of 2 here], for which the Delta blood pressure in assay [3] stood at 25 mmHg.

On to `O=C(O)[C@H](CCc1ccccc1)N[C@@H](Cc1ccccc1)C(=O)NC[C@H](O)C(=O)O` (stereo in doubt; 6e) [listing 1 of 2 here], for which the IC50 against Neprilysin was 15 nM; in assay [2], over 1000 nM.

Take `O=C(O)CCNC(=O)[C@H](Cc1ccccc1)N[C@@H](Cc1ccccc1)C(=O)O`: the Delta blood pressure in assay [3] is 20 mmHg. Also, the IC50 is 20 nM against Neprilysin and over 1000 nM in assay [2].

For the compound `O=C(O)[C@H](O)CNC(=O)[C@H](Cc1ccccc1)N[C@@H](CCc1ccccc1)C(=O)O`, the Delta blood pressure in assay [3] turned out to be 28 mmHg. Further, the IC50 on Neprilysin worked out at 21 nM; in assay [2], 640 nM.

As to `O=C(O)[C@H](CCc1ccccc1)N[C@@H](Cc1ccccc1)C(=O)NC[C@H](O)C(=O)O` (stereo in doubt; 6e) [listing 2 of 2 here], in assay [3], the Delta blood pressure was found to be 35 mmHg.
